From ChEMBL document CHEMBL4261535, “Tetrahydroquinolinone derivatives as potent P-glycoprotein inhibitors: design, synthesis, biological evaluation and molecular docking analysis” (Medchemcomm, 2017)
Activity calls are given as the source filed them. The calls are words filed in the database; no cut-off is given here.

Assays:
[1] = species on record: Homo sapiens; experiment: Inhibition of p-gp in human MES-SA/DX5 cells assessed as increase in rhodamine 123 accumulation preincubated for 20 mins followed by rhodamine 123 addition and measured after 20 mins by flow cytometric method; format: cell-based
How it was run: (§1)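 Cells in serum-free RPMI at 5 × 10^5 cells per ml (MES-SA/DX5 taken off doxorubicin one day before). Compound 20 min at 37 °C, then 5 μM rhodamine 123 for 20 min at 37 °C. Washed twice in ice-cold PBS, kept on ice. Flow cytometry at 488 nm excitation, 530 nm emission, 20 000 cells. Gmean fluorescence expressed as a ratio to untreated cells. Verapamil was the positive control.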

[2] = n-octanol-water partition co-efficient, log P of the compound; format: physicochemical
[3] = tested on: MES-SA; experiment: Increase in rhodamine 123 accumulation in human MES-SA cells at 5 to 100 uM preincubated for 20 mins followed by rhodamine 123 addition and measured after 20 mins by flow cytometric method; format: functional, cell-based; how it was run: as §1
[4] = species on record: Homo sapiens; experiment: Inhibition of p-gp in human MES-SA/DX5 cells assessed as potentiation of doxorubicin-induced cytotoxicity at 5 uM preincubated for 1.5 hrs followed by doxorubicin addition and measured after 48 hrs by MTT assay; format: cell-based
[5] = species on record: Homo sapiens; experiment: Inhibition of p-gp in human MES-SA/DX5 cells assessed as increase in rhodamine 123 accumulation preincubated for 20 mins followed by rhodamine 123 addition and measured after 20 mins by fluorescence microscopic method; format: cell-based
How it was run: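 MES-SA/DX5 seeded at 2 × 10^5 cells per ml and grown two days at 37 °C. Compound at 25 μM for 20 min, then rhodamine 123 at 5 μM final for 20 min. Cells washed three times with ice-cold PBS and resuspended in cold PBS. Imaged by fluorescence microscopy with a blue filter (510–560 nm). Untreated cells served as control.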

[6] = species on record: Homo sapiens; experiment: Inhibition of p-gp in human MES-SA/DX5 cells assessed as potentiation of doxorubicin-induced cytotoxicity at 25 uM preincubated for 1.5 hrs followed by doxorubicin addition and measured after 48 hrs by MTT assay; format: cell-based

SMILES | logP [2] | inhibition [1] | Activity [3] | inhibition [4] | inhibition [5] | inhibition [6]
CCCC1C(C(=O)OCc2ccccn2)=C(C)NC2=C1C(=O)CCC2 (stereo not given) | 2.6 | Dose-dependent effect | inactive |  |  | 
CC1=C(C(=O)OCc2cccnc2)C(c2ccccc2[N+](=O)[O-])C2=C(CCCC2=O)N1 (stereo not given) | 1.51 |  | inactive |  | Dose-dependent effect | Active
CC1=C(C(=O)OCc2cccnc2)C(c2cccc(O)c2)C2=C(CCCC2=O)N1 (stereo not given) | 1.21 | Dose-dependent effect | inactive |  |  | 
CC1=C(C(=O)OCc2cccnc2)C(c2ccc(Cl)cc2)C2=C(CCCC2=O)N1 (stereo not given) | 1.87 | Dose-dependent effect | inactive | Active |  | 
CC1=C(C(=O)OCc2cccnc2)C(c2ccc(Br)cc2)C2=C(CCCC2=O)N1 (stereo not given) | 2.05 | Dose-dependent effect | inactive | Active |  | 
CC1=C(C(=O)OCc2cccnc2)C(c2ccco2)C2=C(CCCC2=O)N1 (stereo not given) | 1.03 | Dose-dependent effect | inactive |  |  | 
CC1=C(C(=O)OCc2cccnc2)C(c2ccc([N+](=O)[O-])cc2)C2=C(CCCC2=O)N1 (stereo not given) | 1.51 | Dose-dependent effect | inactive |  | Dose-dependent effect | Active
CC1=C(C(=O)OCc2cccnc2)C(c2ccccc2)C2=C(CCCC2=O)N1 (stereo not given) | 2.35 | Dose-dependent effect | inactive |  |  | 
CC1=C(C(=O)OCc2cccnc2)C(c2ccc(C#N)cc2)C2=C(CCCC2=O)N1 (stereo not given) | 1.36 | Dose-dependent effect | inactive |  |  | 
CCCC1C(C(=O)OCc2cccnc2)=C(C)NC2=C1C(=O)CCC2 (stereo not given) | 2.23 | Dose-dependent effect | inactive |  |  | 
COc1cc(C2C(C(=O)OCc3ccccn3)=C(C)NC3=C2C(=O)CCC3)cc(OC)c1OC (stereo not given) | 2.17 | Dose-dependent effect | inactive |  |  | 
CC1=C(C(=O)OCc2cccnc2)C(c2cccs2)C2=C(CCCC2=O)N1 (stereo not given) | 1.4 | Dose-dependent effect | inactive |  |  | Active
COc1ccc(C2C(C(=O)OCc3cccnc3)=C(C)NC3=C2C(=O)CCC3)cc1 (stereo not given) | 1.53 | Dose-dependent effect | inactive |  |  | 
CC1=C(C(=O)OCc2ccccn2)C(c2ccccc2[N+](=O)[O-])C2=C(CCCC2=O)N1 (stereo not given) | 1.88 |  | inactive | Active | Dose-dependent effect | 

Further lines, with some results ahead:

logP [2] | SMILES | inhibition [1] | Activity [3] | inhibition [4] | inhibition [5] | inhibition [6]
1.9 | COc1ccc(C2C(C(=O)OCc3ccccn3)=C(C)NC3=C2C(=O)CCC3)cc1 (stereo not given) | Dose-dependent effect | inactive | Active |  | 
2.42 | CC1=C(C(=O)OCc2ccccn2)C(c2ccc(Br)cc2)C2=C(CCCC2=O)N1 (stereo not given) | Dose-dependent effect | inactive | Active | Dose-dependent effect | 
1.4 | CC1=C(C(=O)OCc2ccccn2)C(c2ccco2)C2=C(CCCC2=O)N1 (stereo not given) | Dose-dependent effect | inactive |  |  | 
1.88 | CC1=C(C(=O)OCc2ccccn2)C(c2cccc([N+](=O)[O-])c2)C2=C(CCCC2=O)N1 (stereo not given) | Dose-dependent effect | inactive |  |  | 
1.73 | CC1=C(C(=O)OCc2ccccn2)C(c2ccc(C#N)cc2)C2=C(CCCC2=O)N1 (stereo not given) | Dose-dependent effect | inactive | Active | Dose-dependent effect | 
2.72 | CC1=C(C(=O)OCc2ccccn2)C(c2ccccc2)C2=C(CCCC2=O)N1 (stereo not given) | Dose-dependent effect | inactive |  |  | 
2.24 | CC1=C(C(=O)OCc2ccccn2)C(c2ccc(Cl)cc2)C2=C(CCCC2=O)N1 (stereo not given) | Dose-dependent effect | inactive | Active |  | 
1.58 | CC1=C(C(=O)OCc2ccccn2)C(c2cccc(O)c2)C2=C(CCCC2=O)N1 (stereo not given) | Dose-dependent effect | inactive |  |  | 
1.77 | CC1=C(C(=O)OCc2ccccn2)C(c2cccs2)C2=C(CCCC2=O)N1 (stereo not given) | Dose-dependent effect | inactive |  |  | 
1.88 | CC1=C(C(=O)OCc2ccccn2)C(c2ccc([N+](=O)[O-])cc2)C2=C(CCCC2=O)N1 (stereo not given) | Dose-dependent effect | inactive | Active | Dose-dependent effect | 
1.58 | CC1=C(C(=O)OCc2ccccn2)C(c2ccc(O)cc2)C2=C(CCCC2=O)N1 (stereo not given) | Dose-dependent effect | inactive |  |  | 
